Source: PubChem BioAssay
Rows were chosen to be rich in hits. Some 3.3% of all compounds tested hit in one or more screens of this group.
PRMT1 inh = inhibitors of human PRMT1. Q99873. recombinant PRMT1, activity-based probe fluorescence polarization. inhibition, % at 2.79 µM. 370,000 tested, 1.3% active. AID 652257;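 active = inhibition above about 21% made by adding two undisclosed values, limit read from the data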
HTRA1 inh = inhibitors of human serine peptidase HTRA1 | Q92743 | recombinant HTRA1, FP-rhodamine activity-based probe, fluorescence polarization | inhibition, % at 5.96 µM | 340,000 tested, 0.5% active | AID 504803; in the data active = inhibition above about 36%;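 note: 0% = enzyme with DMSO and 100% = wells lacking enzyme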
SIAE primary = human SIAE inhibition, primary screen; Q9HAT2; SIAE FP-Rh probe binding, fluorescence polarization; inhibition, % at 9.66 µM; 370,000 tested, 0.69% active;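 active = inhibition above a cutoff: mean of compounds within the control limits plus 3 SD of those, cut at about 17% in these data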;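 note: 0% = plate median of compound wells and 100% = probe without SIAE protein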
Target sequence (Q9HAT2 whole entry, looked up): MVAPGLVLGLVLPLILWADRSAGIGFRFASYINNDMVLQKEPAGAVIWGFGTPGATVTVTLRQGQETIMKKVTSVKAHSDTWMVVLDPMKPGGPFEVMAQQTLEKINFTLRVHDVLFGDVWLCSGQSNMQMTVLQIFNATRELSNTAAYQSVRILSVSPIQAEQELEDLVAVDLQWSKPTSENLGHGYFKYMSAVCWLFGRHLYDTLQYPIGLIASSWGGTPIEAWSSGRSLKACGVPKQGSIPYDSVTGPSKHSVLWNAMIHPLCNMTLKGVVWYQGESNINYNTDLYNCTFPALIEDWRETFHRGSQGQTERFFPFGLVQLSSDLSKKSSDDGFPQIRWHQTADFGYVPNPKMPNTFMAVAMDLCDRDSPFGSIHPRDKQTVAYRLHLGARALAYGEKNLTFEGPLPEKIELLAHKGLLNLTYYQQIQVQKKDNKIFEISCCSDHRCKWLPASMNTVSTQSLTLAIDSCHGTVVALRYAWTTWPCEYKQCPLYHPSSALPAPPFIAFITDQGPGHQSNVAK
ABHD4 inh = inhibits mouse alpha/beta hydrolase domain 4 | purified mABHD4, FP-Rh probe fluorescence polarization | 370,000 tested, 0.54% active | inhibition, % at 8.92 µM | Q8VD66;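 active = inhibition exceeding the mean over every tested compound plus 3 SD, cut at about 30% in these data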;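 note: 0% = plate median of compound wells and 100% = S159A mutant with DMSO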
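Assay system: wild-type mouse ABHD4 protein; compound: single nominal dose of 8.92 µM, 0.89% DMSO final; schedule: 45 min + 60 min at 25 °C; measured by: FP readout, ex 525 nm / em 598 nm; evaluation: % inhibition of FP-Rh probe binding versus controls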
rCAG binder = molecules binding r(CAG) RNA repeats. 370,000 tested, 1.3% active. inhibition, % at 3 µM. AID 651821. r(CAG) RNA repeat, TO-PRO-1 dye displacement fluorescence;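 active = inhibition above the plate cutoff, the mean of all test compounds on that plate plus 3 SD, cut at about 35% in these data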;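 note: 0% = DMSO alone and 100% = 100 µM mitoxantrone as full dye displacement; higher means more dye released from RNA so lower well fluorescence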
rCAG bind conf = r(CAG) RNA repeat binding, confirmation. 4,300 tested, 70% active. TO-PRO-1 dye displacement fluorescence. inhibition, % at 3 µM. shares compounds with rCAG binder. AID 652065;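 active = inhibition above a per-plate cutoff, the mean inhibition of sample wells plus 3 SD, cut at about 35% in these data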;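 note: loss of TO-PRO-1 fluorescence as compound displaces dye from 1x1 AA loop RNA; 0% = DMSO only wells and 100% = 100 µM mitoxantrone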
dCAG dye counter = disrupts DNA CAG TO-PRO-1 complex, flagging rCAG hits. AID 652068. shares compounds with rCAG binder. d(CAG) DNA oligo TO-PRO-1 dye displacement, fluorescence. inhibition, % at 3 µM. 4,300 tested, 94% active;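 active = inhibition above its plate's cutoff, the mean test-well inhibition plus 3 SD, cut at about 4.8% in these data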;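 note: 0% = DNA dye mix with DMSO and 100% = 100 µM mitoxantrone; hits displace the dye from DNA and so lower well fluorescence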
dCAG dye DR = disrupts DNA CAG TO-PRO-1 complex in dose response; 250 tested, 20% active; DNA CAG/GTC duplex TO-PRO-1 dye displacement fluorescence; AID 686960; shares compounds with rCAG binder; IC50, µM; in the data active = IC50 below about 10 µM
ABHD4 confirm = confirmation of mouse ABHD4 inhibitors. shares compounds with ABHD4 inh. purified mABHD4, FP-Rh probe fluorescence polarization. inhibition, % at 8.92 µM. 1,800 tested, 55% active;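 active = mean inhibition across replicates above the hit cutoff set in the primary screen, cut at about 30% in these data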;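 note: 0% = wild-type ABHD4 with DMSO and 100% = catalytically dead S159A mutant with DMSO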
* = called active by the depositor; i = inactive; . = no result given.

SMILES	PRMT1 inh	HTRA1 inh	SIAE primary	ABHD4 inh	rCAG binder	rCAG bind conf	dCAG dye counter	ABHD4 confirm	others
COc1ccc(C(=O)OCC(=O)Nc2ncc([N+](=O)[O-])s2)cc1OC	21	9	-12	38*	52*	74*	41*	25
CN(C)c1ccc(O)c2c1CC1CC3[C@@H](N(C)C)C(=O)C(C(N)=O)=C(O)[C@]3(O)C(=O)C1=C2O (stereo partly drawn)	31*	29	25*	77*	64*	46*	18*	44*
COc1ccc(S(=O)(=O)NC(=O)C2(C)CCN2C(=O)C2(c3ccc(Cl)cc3)CCC2)cc1 (stereo not drawn)	0	.	1	3	46*	35*	6.4*	.
N=C1S/C(=C\c2ccc(-c3ccccc3C(=O)O)o2)C(=O)N1c1ccc2c(c1)OCO2	6	8	-2	49*	42*	30	10*	63*
CN(C)c1ncc(C2=C(Cl)C(=O)C(N3CCCC3)=C(Cl)C2=O)s1	68*	39*	25*	63*	65*	55*	24*	83*	dCAG dye DR=i
O=C(CCn1nnc2ccccc21)N1CCN(c2ccccc2F)CC1	4	.	-1	10	-3	.	.	.
COc1ccc(S[C@]2(C(=O)N(C)C)CC(=O)N(c3ccc(Cl)cc3)[C@@H]2c2ccc(OC)cc2)cc1	-2	.	0	-16	4	.	.	.
COc1cc(NS(=O)(=O)c2ccc(Nc3nc(-c4ccccn4)cs3)cc2)nc(OC)n1	2	12	-1	35*	45*	34	8.9*	31*
CC1CCN(c2ccc(C(=O)O)cc2NS(=O)(=O)c2ccc(Br)cc2)CC1	3	-10	7	39*	35*	37*	11*	31*
O=C(NC1CCCCN(Cc2ccc(Cl)cc2)C1=O)c1ccc(F)cc1 (stereo not drawn)	-1	.	-4	4	2	.	.	.
CC1C2(C)OC(=N)C(C#N)(C(C)O2)C1(C#N)C#N (stereo not drawn)	.	24	.	.	.	.	.	.
CCN(C)c1cc2c(c3c1ccn3C)C1CCC2C1 (stereo not drawn)	5	.	6	-2	1	.	.	.
O=S(=O)(c1ccccc1F)N1CCC(c2nc3ccccc3[nH]2)CC1	1	-1	-3	0	4	.	.	.
CCc1cc2c(nc1CC)CCCN2Cc1ccc(Br)cc1	-3	.	6	3	2	.	.	.
CCCCCCNC(=O)CC(NS(=O)(=O)c1ccc(OC)cc1)C(C)C (stereo not drawn)	1	1	-9	-1	-7	.	.	.
COc1ccc(CN2C3=N[C@H](c4ccccc4)CC(=O)N3/C(=C\c3ccccc3)C2c2ccco2)c(OC)c1 (stereo partly drawn)	-2	.	-2	2	8	.	.	.
O=C(NN=C1CCN(Cc2ccccc2)CC1)c1cc2ccccc2cc1O	-1	36	12	46*	52*	57*	30*	43*
Cc1ccc(C)c(N2CCN(S(=O)(=O)c3cc4c(cc3C)NC(=O)CO4)CC2)c1	5	-1	-3	1	3	.	.	.
CC1=CC(C)(C)N2C(=O)C(=O)c3cc(OC(=O)c4ccco4)cc1c32	2	.	6	14	-1	.	.	.
Nc1cc2c(cc1[N+](=O)[O-])-c1ccccc1C2=NO	1	9	-15	49*	44*	30	24*	21
Nc1ccc2c(O)cc(S(=O)(=O)O)cc2c1	.	25	-15	39*	87*	34	9.7*	26
COCCCNC(=O)[C@H]1O[C@@H](n2cnc3c(=O)[nH]c(N)nc32)[C@H](O)[C@@H]1O	-2	.	4	2	1	.	.	.
